Screening data from PubChem BioAssay.
Cathepsin G inh – human cathepsin G inhibitors, primary screen, biochemical, pooled compound mixtures, AMC fluorescence. P08311. purified enzyme, AMC-tetrapeptide fluorescence. inhibition, % at 5 µM (by protocol). 62,000 tested, 0.2% active. AID 581, 2007;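 active means inhibition above 20% in each of the two mixture wells holding the compound; inactive means inhibition of 20% or less in either well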;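 further: 0% = enzyme control without mixture and 100% = blank lacking enzyme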
C1s inh – complement C1s protease inhibitors, primary screen, biochemical, 10-compound mixtures; Complement C1s subcomponent (Homo sapiens), P09871; purified C1s, fluorogenic AMC substrate, pooled mixtures; mean inhibition % of two 10-compound mixtures (active compounds read high), % at 5 µM (by protocol); 62,000 tested, 0.16% active; AID 538, 2006;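 active means inhibition above 20% in each of the two 10-compound mixture wells holding the compound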;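 further: 0% = enzyme wells lacking compound mixture and 100% = no-enzyme blank wells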
Target sequence (P09871 16-437 limits assumed): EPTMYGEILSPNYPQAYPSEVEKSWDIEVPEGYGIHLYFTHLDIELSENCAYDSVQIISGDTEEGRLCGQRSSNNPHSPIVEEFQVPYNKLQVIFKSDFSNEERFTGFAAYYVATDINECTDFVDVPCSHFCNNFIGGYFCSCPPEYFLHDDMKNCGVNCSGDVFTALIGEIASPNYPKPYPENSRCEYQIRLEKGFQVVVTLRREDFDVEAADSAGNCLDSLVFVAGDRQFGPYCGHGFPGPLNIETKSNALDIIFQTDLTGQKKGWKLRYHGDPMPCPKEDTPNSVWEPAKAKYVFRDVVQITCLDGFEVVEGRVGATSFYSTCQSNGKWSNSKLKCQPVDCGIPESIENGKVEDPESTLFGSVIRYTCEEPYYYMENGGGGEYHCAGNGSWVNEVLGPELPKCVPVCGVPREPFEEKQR
Target sequence (P09871 438-688 limits assumed): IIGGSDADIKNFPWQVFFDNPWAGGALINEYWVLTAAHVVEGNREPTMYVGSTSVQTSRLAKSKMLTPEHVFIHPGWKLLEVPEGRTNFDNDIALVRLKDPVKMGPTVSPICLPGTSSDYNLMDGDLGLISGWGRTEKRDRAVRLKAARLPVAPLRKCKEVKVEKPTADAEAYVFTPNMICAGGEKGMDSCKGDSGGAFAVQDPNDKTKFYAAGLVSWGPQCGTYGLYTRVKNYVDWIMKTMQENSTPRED
AP ELISA ortho – alternative complement pathway inhibitors, primary screen, biochemical, ELISA, human serum, orthogonally pooled compounds; LPS-coated ELISA, C3 deposition; tested in compound mixtures; inhibition, % at 5 µM; 62,000 tested, 0.08% active; AID 1235, 2008;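 active means inhibition above 30% in each of the two pooled mixtures holding the compound, so the lower value exceeds 30%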;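 further: 0% = serum in Mg-EGTA without compound and 100% = EDTA serum blank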
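Test system – human serum alternative complement pathway, C3 deposition on LPS-coated wells · Buffer or medium – diluted human serum in Mg2+-EGTA GVB++ · Compound dosing – 5 µM each compound, pools of ten, 50 µM per pool · Schedule – 1 h serum-compound exposure at 37 °C · Measured by – Anti-C3 ELISA, OD 450 nm · Read-out basis – percent inhibition of C3 deposition onto LPS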
Htt clearance – clearance of mutant huntingtin inclusions, primary screen, imaging, HeLa Exon1htt(103Q)mCFP, confocal imaging. aggregate imaging; zero = plate's median compound well. inhibition, % at 1.5 µM. 47,000 tested, 0.42% active;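 active means inhibition of aggregate fluorescence above about 70%, also judged a hit by eye on the cell image, limit read from the data, passing the limit was not always enough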;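 further: cells exposed to compound for three days before fixation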
FXIIa mix inh – human factor XIIa inhibitors, primary screen, biochemical, pooled compound mixtures, fluorogenic substrate; purified FXIIa; inhibition, % at 5 µM; 62,000 tested, 0.2% active; AID 684, 2007;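 further: 0% = enzyme without compound and 100% = no enzyme blank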
FXIa mix inh – FXIa protease inhibitors in compound pools, primary screen, biochemical, 10-compound mixtures. Coagulation factor XI (Homo sapiens), P03951. purified FXIa, fluorogenic substrate, pooled mixtures. inhibition, % at 5 µM. 62,000 tested, 0.19% active. AID 680, 2007;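 further: each value is inhibition by a whole ten-compound pool holding the compound; 0% = enzyme with no mixture and 100% = wells lacking enzyme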
* marks the source's active call; other numbers are inactive results. A selection: hits, their analogues and other compounds. The true share with any hit is near 0.8%. Unless noted, no stated cut-off is given here; in the data, active means inhibition above about 20% (passing the limit was not always enough); inactive means the rest.

What do the screens show for `CCOC(=O)NC(=O)CSc1nc(C)cc(C(F)(F)F)c1C#N`?
Cathepsin G inh: 8.4; C1s inh: 0.9; AP ELISA ortho: 32.6*; Htt clearance: 2.7; FXIIa mix inh: 11.3; FXIa mix inh: 3.7

What do the screens show for `O=C(CN1C(=O)NC2(CCCCCCC2)C1=O)N1CCOCC1`?
Cathepsin G inh: -0.7; C1s inh: -77.6; AP ELISA ortho: 38.6*; FXIIa mix inh: -18.7; FXIa mix inh: -12.5

Results for COCCn1c(=S)[nH]c2ncccc2c1=O ?
Cathepsin G inh: 50.5; C1s inh: -8.6; AP ELISA ortho: 9.2; Htt clearance: -34.7; FXIIa mix inh: 8.0; FXIa mix inh: 37.6*

What do the screens show for `COc1ccc(C(=O)CN(C(=O)c2ccc(Cl)cc2)N2C(=O)C3CCCCC3C2=O)cc1` (stereo not drawn)?
Htt clearance: 18.8

What do the screens show for `CCOc1ccc(Nc2nc(C)cc(C)c2C#N)cc1`?
Cathepsin G inh: 9.2; C1s inh: 13.6; AP ELISA ortho: 18.2; Htt clearance: 77.0*; FXIIa mix inh: 0.2; FXIa mix inh: 5.0

Results for Nc1c(C(=O)NCc2ccco2)nnn1Cc1ccccc1 ?
Cathepsin G inh: 6.3; C1s inh: 12.0; AP ELISA ortho: 3.2; FXIIa mix inh: -19.1; FXIa mix inh: 5.9

What do the screens show for `O=c1oc(-c2cccs2)nc2ccc(Br)cc12`?
Htt clearance: 46.5

What do the screens show for `CN1C(=O)c2c(sc3c2CC(C)(C)SC3)N2CCN=C12`?
Cathepsin G inh: 4.0; C1s inh: 0.9; AP ELISA ortho: 35.4*; FXIIa mix inh: -11.2; FXIa mix inh: -0.3

Results for Cc1ccc(C(=O)CC2(O)C(=O)N(CN3CCOCC3)c3ccccc32)cc1 (stereo not drawn) ?
Cathepsin G inh: 8.6; C1s inh: 10.4; AP ELISA ortho: 15.6; FXIIa mix inh: 72.6*; FXIa mix inh: 9.1

How did Cc1noc(NS(=O)(=O)c2ccc(NC(=O)CSc3nc4ccccc4s3)cc2)c1C do in these assays?
Cathepsin G inh: 32.4; C1s inh: 12.8; AP ELISA ortho: 5.6; Htt clearance: -40.4; FXIIa mix inh: 2.4; FXIa mix inh: 52.2*

What do the screens show for `Cc1noc(NS(=O)(=O)c2ccc(NC(=O)CSc3ncccn3)cc2)c1C`?
Cathepsin G inh: -0.9; C1s inh: -11.7; AP ELISA ortho: 26.6; FXIIa mix inh: 17.9; FXIa mix inh: 6.1

Results for Cc1cc(NC(=O)CSc2nc(C3CC3)nc3sc4c(c23)CCC(C)C4)no1 (stereo not drawn) ?
Cathepsin G inh: 11.2; C1s inh: 14.0; AP ELISA ortho: 8.1; Htt clearance: 71.5*; FXIIa mix inh: 3.8; FXIa mix inh: 2.6

How did Cc1ccc(Nc2nc(C(=O)N3CCC(C(=O)NCCN4CCOCC4)CC3)cs2)cc1 do in these assays?
Cathepsin G inh: 13.4; C1s inh: 16.6; AP ELISA ortho: 7.5; Htt clearance: 73.8*; FXIIa mix inh: 2.5; FXIa mix inh: 0.1

What do the screens show for `COc1cc2nc(-c3cccs3)oc(=O)c2cc1OC`?
Cathepsin G inh: 22.5*; C1s inh: 11.4; AP ELISA ortho: 22.1; Htt clearance: 22.2; FXIIa mix inh: 3.7; FXIa mix inh: 7.2

Results for Cc1cc(C)c(C)c(/C=C(/C#N)C(N)=S)c1C ?
Htt clearance: 77.1*

What do the screens show for `CCc1ccc(C(=O)CC2(O)C(=O)N(CN3CCOCC3)c3ccccc32)cc1` (stereo not drawn)?
Cathepsin G inh: 6.7; C1s inh: 1.7; AP ELISA ortho: 14.4; FXIIa mix inh: 7.5; FXIa mix inh: 2.8

Results for CCOC(=O)N=S(=O)(Oc1ccc([N+](=O)[O-])cc1)c1ccccc1 (stereo not drawn) ?
Htt clearance: 78.3*

What do the screens show for `Cc1csc(SCC(=O)NC(=O)NCc2ccccc2)n1`?
Cathepsin G inh: 4.5; C1s inh: 3.5; AP ELISA ortho: 6.6; Htt clearance: 77.9*; FXIIa mix inh: 3.8; FXIa mix inh: 10.4

What do the screens show for `COC(=O)C1CCN(S(=O)(=O)Cc2ccccc2)CC1`?
Cathepsin G inh: -1.6; C1s inh: 0.4; AP ELISA ortho: 18.9; Htt clearance: 48.7; FXIIa mix inh: 0.9; FXIa mix inh: 3.1
